Measurements published in PMC8268672 (Bioorganic Chemistry, 2021).
≈ marks a conversion by molar mass, not a printed value. Where two headings read alike, the source gives them in different places.

How the values were obtained:
[1] = test system: Aspergillus niger (NCIM 2191); experiment: MIC, broth microdilution; assay type: cell-based; conditions: NCIM2191, read-out: Minimum inhibitory concentration (MIC), AN
Outline: (§1)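 Antifungal MICs by CLSI broth microdilution in Sabouraud liquid medium. Test compounds and standard drugs are serially diluted two-fold from 512 to 0.25. The fungal broth culture is grown 24 h at 35 °C to a 0.5 McFarland turbidity, then adjusted with sterile solution to the final inoculum.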

[2] = test system: Bacillus cereus (NCIM-2458); experiment: MIC, broth microdilution; assay type: cell-based; conditions: NCIM2458, read-out: Minimum inhibitory concentration (MIC), BC
Outline: (§2)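 Broth microdilution per CLSI in Mueller-Hinton broth, using two-fold serial dilutions of test compound and reference drugs from 512 to 0.25. Bacterial broth cultures were grown 2-6 h to 0.5 McFarland turbidity, then diluted with sterile solution to the final inoculum. MIC is reported in µg/mL.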

Punta Toro virus = experiment: CPE reduction assay in Vero cells; assay type: cell-based; conditions: read-out: Antiviral EC50, Punta Toro virus
[3] = test system: Salmonella typhimurium (NCIM-2501); experiment: Agar disk diffusion, inhibition zone; assay type: cell-based; conditions: 100 µg/8 mm disc, triplicate, mean ± SD
Adeno virus-2 = experiment: CPE reduction assay in HEL cells; assay type: cell-based; conditions: read-out: Antiviral EC50, Adeno virus-2
Vaccinia virus = experiment: microbe, parasite or virus in culture; assay type: cell-based; conditions: Orthopoxvirus vaccinia, HEL, read-out: Antiviral EC50, Vaccinia virus
[4] = test system: Aspergillus fumigatus (NCIM 2081); experiment: MIC, broth microdilution; assay type: cell-based; conditions: NCIM2081, read-out: Minimum inhibitory concentration (MIC), AF
Outline: as §1

Influenza B B/Ned/537/05 = experiment: CPE reduction assay in MDCK cells; assay type: cell-based; conditions: Influenza B virus, read-out: Antiviral EC50, Influenza B B/Ned/537/05, MTS
[5] = test system: Madin Darby canine kidney (MDCK) cells; conditions: dog
[6] = test system: Candida albicans (NCIM 2087); experiment: Agar disk diffusion, inhibition zone; assay type: cell-based; conditions: 100 µg/8 mm disc, triplicate, mean ± SD
[7] = test system: Influenza A/H3N2 A/HK/7/87; experiment: CPE reduction assay in MDCK cells; assay type: cell-based; conditions: Influenza A virus
Yellow Fever virus = experiment: microbe, parasite or virus in culture; assay type: cell-based; conditions: Yellow fever virus, Vero, read-out: Antiviral EC50, Yellow Fever virus
[8] = test system: Aspergillus niger (NCIM 2191); experiment: Agar disk diffusion, inhibition zone; assay type: cell-based; conditions: 100 µg/8 mm disc, triplicate, mean ± SD
Outline: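 For the fungal strain, discs soaked in test compound solution (DMSO stock diluted with distilled water) sat on seeded Mueller-Hinton agar. Clotrimazole was the reference. Incubation ran 48 h at 35 °C, in triplicate. Zone of growth inhibition recorded in mm as the mean diameter around each disc.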

[9] = test system: Escherichia coli (ATCC 8739); experiment: MIC, broth microdilution; assay type: cell-based; conditions: ATCC8739, read-out: Minimum inhibitory concentration (MIC), EC
Outline: as §2

[10] = test system: Human embryonic lung (HEL) cells; conditions: HEL cell cultures; microscopically detectable alteration of normal cell morphology
[11] = test system: Cryptococcus neoformans (ATCC 9011); experiment: Agar disk diffusion, inhibition zone; assay type: cell-based; conditions: 100 µg/8 mm disc, triplicate, mean ± SD
MT4 cells = conditions: MT4 cell cultures; colorimetric MTT cell viability assay
[12] = test system: Cryptococcus neoformans (ATCC 9011); experiment: MIC, broth microdilution; assay type: cell-based; conditions: ATCC9011, read-out: Minimum inhibitory concentration (MIC), CN
Outline: as §1

Coxsackie virus B4 = experiment: CPE reduction assay in Vero cells; assay type: cell-based; conditions: Enterovirus B, read-out: Antiviral EC50, Coxsackie virus B4
Sindbis virus = experiment: CPE reduction assay in Vero cells; assay type: cell-based; conditions: read-out: Antiviral EC50, Sindbis virus
[13] = test system: Candida albicans (NCIM 2087); experiment: MIC, broth microdilution; assay type: cell-based; conditions: NCIM2087, read-out: Minimum inhibitory concentration (MIC), CA
Outline: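 CLSI broth microdilution in Sabouraud liquid medium, with test compound two-fold serially diluted from 512 to 0.25. Fungal broth culture grown 24 h at 35 °C to 0.5 McFarland turbidity, then adjusted with sterile solution to a final […] inoculum. MIC expressed in µg/mL.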

[14] = test system: Aspergillus fumigatus (NCIM 2081); experiment: Agar disk diffusion, inhibition zone; assay type: cell-based; conditions: 100 µg/8 mm disc, triplicate, mean ± SD
[15] = test system: Streptococcus pneumonia (ATCC 49619); experiment: Agar disk diffusion, inhibition zone; assay type: cell-based; conditions: 100 µg/8 mm disc, triplicate, mean ± SD
Reovirus-1 = experiment: CPE reduction assay in Vero cells; assay type: cell-based; conditions: read-out: Antiviral EC50, Reovirus-1
Vero cells = conditions: Vero cell cultures; microscopically detectable alteration of normal cell morphology
[16] = test system: Influenza A/H1N1 A/Ned/378/05; experiment: CPE reduction assay in MDCK cells; assay type: cell-based; conditions: Influenza A virus
[17] = test system: Lactobacillus casei (NCIM-2651); experiment: Agar disk diffusion, inhibition zone; assay type: cell-based; conditions: 100 µg/8 mm disc, triplicate, mean ± SD
[18] = test system: Escherichia coli (ATCC 8739); experiment: Agar disk diffusion, inhibition zone; assay type: cell-based; conditions: 100 µg/8 mm disc, triplicate, mean ± SD
Outline: (§3)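 Agar disk diffusion on Mueller-Hinton agar plates seeded with a standard bacterial suspension. Test compound stock in DMSO, diluted with distilled water; 8 mm sterile filter-paper discs soaked in the solution. Ampicillin was the reference. Plates incubated at 35 °C for 24 h, in triplicate. Read-out is the average inhibition-zone diameter (mm) around each disc.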

[19] = test system: Pseudomonas aeruginosa (MCCB 0035); experiment: MIC, broth microdilution; assay type: cell-based; conditions: read-out: Minimum inhibitory concentration (MIC), PA
Outline: as §2

[20] = test system: Staphylococcus aureus (ATCC 29213); experiment: Agar disk diffusion, inhibition zone; assay type: cell-based; conditions: 100 µg/8 mm disc, triplicate, mean ± SD
Outline: as §3

[21] = test system: Klebsiella aerogenes (NCIM-2098); experiment: MIC, broth microdilution; assay type: cell-based; conditions: NCIM2098, read-out: Minimum inhibitory concentration (MIC), KA
Outline: (§4)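 Antibacterial MICs by CLSI broth microdilution in Mueller-Hinton broth. Test compounds and standard drugs are serially diluted two-fold from 512 to 0.25. The bacterial broth culture is grown 2-6 h to a 0.5 McFarland turbidity, then adjusted with sterile solution to the final inoculum.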

Human Coronavirus (229E) = experiment: CPE reduction assay in HEL cells; assay type: cell-based; conditions: read-out: Antiviral EC50, Human Coronavirus (229E)
[22] = test system: Bacillus cereus (NCIM-2458); experiment: Agar disk diffusion, inhibition zone; assay type: cell-based; conditions: 100 µg/8 mm disc, triplicate, mean ± SD
[23] = test system: Klebsiella aerogenes (NCIM-2098); experiment: Agar disk diffusion, inhibition zone; assay type: cell-based; conditions: 100 µg/8 mm disc, triplicate, mean ± SD
Para-influenza-3 virus = experiment: CPE reduction assay in Vero cells; assay type: cell-based, Parainfluenza-3 virus; conditions: Vero, read-out: Antiviral EC50, Para-influenza-3 virus
[24] = test system: Pseudomonas aeruginosa (MCCB 0035); experiment: Agar disk diffusion, inhibition zone; assay type: cell-based; conditions: 100 µg/8 mm disc, triplicate, mean ± SD
[25] = test system: Staphylococcus aureus (ATCC 29213); experiment: MIC, broth microdilution; assay type: cell-based; conditions: ATCC29213, read-out: Minimum inhibitory concentration (MIC), SA
Outline: as §4

[26] = read-out: Antiviral EC50, Influenza A/H3N2 A/HK/7/87, MTS
[27] = read-out: Antiviral EC50, Influenza A/H3N2 A/HK/7/87, visual CPE score
[28] = read-out: Antiviral EC50, Influenza A/H1N1 A/Ned/378/05, MTS
[29] = read-out: Antiviral EC50, Influenza A/H1N1 A/Ned/378/05, visual CPE score

Cc1ccc(S(=O)(=O)N2C(=O)CSC2c2ccccc2F)cc1 (stereo not drawn) [5h, 2-(2-Fluorophenyl)-3-[(4-methylphenyl)sulfonyl]-1,3-thiazolidin-4-one]
MIC [1]: 32 µg/mL (≈ 91.1 µM)
MIC [2]: 16 µg/mL (≈ 45.5 µM)
EC50 (Punta Toro virus): > 100 µM
Diameter of growth inhibition zone, ST [3]: 14 ± 1.3 mm
EC50 (Adeno virus-2): > 100 µM
EC50 (Vaccinia virus): > 100 µM
MIC [4]: 16 µg/mL (≈ 45.5 µM)
EC50 (Influenza B B/Ned/537/05): > 100 µM
Cytotoxicity, Minimum cytotoxic conc. [5]: >100 µM
Diameter of growth inhibition zone, CA [6]: 15 ± 0.56 mm
EC50 [7, 26]: > 100 µM
EC50 [7, 27]: > 100 µM
EC50 (Yellow Fever virus): > 100 µM
Diameter of growth inhibition zone, AN [8]: 12 ± 0.66 mm
MIC [9]: 4 µg/mL (≈ 11.4 µM)
Minimum cytotoxic conc. [10]: >100 µM
Diameter of growth inhibition zone, CN [11]: 19 ± 1.1 mm
Minimum cytotoxic conc. (MT4 cells): 111 µM
MIC [12]: 8 µg/mL (≈ 22.8 µM)
EC50 (Coxsackie virus B4): > 100 µM
EC50 (Sindbis virus): > 100 µM
MIC [13]: 32 µg/mL (≈ 91.1 µM)
Diameter of growth inhibition zone, AF [14]: 15 ± 1.2 mm
Diameter of growth inhibition zone, SP [15]: 10 ± 1.7 mm
EC50 (Reovirus-1): > 100 µM
Minimum cytotoxic conc. (Vero cells): >100 µM
EC50 [16, 28]: > 100 µM
EC50 [16, 29]: > 100 µM
Diameter of growth inhibition zone, LC [17]: 19 ± 1.2 mm
Diameter of growth inhibition zone, EC [18]: 23.8 ± 0.9 mm
MIC [19]: 8 µg/mL (≈ 22.8 µM)
Diameter of growth inhibition zone, SA [20]: 19 ± 1.1 mm
MIC [21]: 64 µg/mL (≈ 182 µM)
EC50 (Human Coronavirus (229E)): > 100 µM
Diameter of growth inhibition zone, BC [22]: 14 ± 0.62 mm
Diameter of growth inhibition zone, KA [23]: 10 ± 0.5 mm
EC50 (Para-influenza-3 virus): > 100 µM
Diameter of growth inhibition zone, PA [24]: 20 ± 0.6 mm
MIC [25]: 8 µg/mL (≈ 22.8 µM)

Cc1ccc(S(=O)(=O)N2C(=O)CSC2c2ccc(Cl)cc2)cc1 (stereo not drawn) [5g, 2-(4-Chlorophenyl)-3-[(4-methylphenyl)sulfonyl]-1,3-thiazolidin-4-one]
MIC [1]: 8 µg/mL (≈ 21.7 µM)
MIC [2]: 8 µg/mL (≈ 21.7 µM)
EC50 (Punta Toro virus): > 100 µM
Diameter of growth inhibition zone, ST [3]: 12 ± 0.9 mm
EC50 (Adeno virus-2): > 100 µM
EC50 (Vaccinia virus): > 100 µM
MIC [4]: 16 µg/mL (≈ 43.5 µM)
EC50 (Influenza B B/Ned/537/05): > 100 µM
Cytotoxicity, Minimum cytotoxic conc. [5]: >100 µM
Diameter of growth inhibition zone, CA [6]: 20 ± 1.5 mm
EC50 [7, 26]: > 100 µM
EC50 [7, 27]: > 100 µM
EC50 (Yellow Fever virus): > 100 µM
Diameter of growth inhibition zone, AN [8]: 18 ± 1.1 mm
MIC [9]: 4 µg/mL (≈ 10.9 µM)
Minimum cytotoxic conc. [10]: >100 µM
Diameter of growth inhibition zone, CN [11]: 12 ± 1.8 mm
Minimum cytotoxic conc. (MT4 cells): >125 µM
MIC [12]: 16 µg/mL (≈ 43.5 µM)
EC50 (Coxsackie virus B4): > 100 µM
EC50 (Sindbis virus): > 100 µM
MIC [13]: 8 µg/mL (≈ 21.7 µM)
Diameter of growth inhibition zone, AF [14]: 13 ± 0.63 mm
Diameter of growth inhibition zone, SP [15]: 12 ± 1.43 mm
EC50 (Reovirus-1): > 100 µM
Minimum cytotoxic conc. (Vero cells): >100 µM
EC50 [16, 28]: > 100 µM
EC50 [16, 29]: > 100 µM
Diameter of growth inhibition zone, LC [17]: 14 ± 0.4 mm
Diameter of growth inhibition zone, EC [18]: 23 ± 0.32 mm
MIC [19]: 8 µg/mL (≈ 21.7 µM)
Diameter of growth inhibition zone, SA [20]: 22 ± 0.63 mm
MIC [21]: 32 µg/mL (≈ 87 µM)
EC50 (Human Coronavirus (229E)): > 100 µM
Diameter of growth inhibition zone, BC [22]: 18 ± 0.33 mm
Diameter of growth inhibition zone, KA [23]: 12 ± 0.12 mm
EC50 (Para-influenza-3 virus): > 100 µM
Diameter of growth inhibition zone, PA [24]: 24 ± 1.5 mm
MIC [25]: 4 µg/mL (≈ 10.9 µM)
